Most compounds without a hit are left out; they make up all but 2.1% or so of the library.
PKA-R1A activ: PKA-R1A complex activation. PKA-R1A dissociation, Cy5-IP20 fluorescence polarization; scaled: DMSO 0%, 113 µM cGMP 100%. activation, % at 11.4 µM. 340,000 tested, 0.083% active. AID 504707;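 active = percent activation above the mean of all tested compounds plus 3 SD, cut at about 19% in these data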;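 also: higher means more PKAc released from R1A so a rise in polarization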
bovine MsrA act: activators of bovine methionine sulfoxide reductase A; activation, % at 10.6 µM; 360,000 tested, 0.3% active; purified bovine MsrA, absorbance read-out; in the data active = activation above about 7.5%;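 also: 0% = vehicle and 100% = reference activator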
IMP-1 inh: blocks Pseudomonas aeruginosa IMP-1 metallo-beta-lactamase. purified IMP-1, nitrocefin hydrolysis, epi-absorbance fluorescence. inhibition, % at 5.6 µM. 290,000 tested, 0.45% active. AID 1556;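 active = inhibition above the mean plus 3 SD of all compounds in the same screening run, cut at about 4.5% in these data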;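 also: 0% = IMP-1 with DMSO and 100% = DMSO wells lacking enzyme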
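system = purified recombinant IMP-1 beta-lactamase | amount = 0.2 nM IMP-1, as dispensed | medium = HEPES buffer pH 7.1 with ZnSO4 and Brij 35 | times = 25 °C, 15 min preincubation, 25 min reaction | detection = plate fluorescence quenching by hydrolysis product, ex 480/em 530 nm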
PKA-R2B act: activators of human PKA-R2B complex; activation, % at 11.4 µM; PKA-R2B holoenzyme dissociation, Cy5-IP20 fluorescence polarization; R2B truncated from residue 108, S112A mutant; 0% DMSO only, 100% 113 µM cGMP; P22694+P31323; 340,000 tested, 0.079% active; AID 504700;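 active = activation above a cutoff set at the mean over all compounds plus 3 SD, cut at about 18% in these data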;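 also: higher means more holoenzyme dissociation and a rise in polarization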
Target sequence (P31323 whole entry, looked up, other chains not shown, the tested form may be a part): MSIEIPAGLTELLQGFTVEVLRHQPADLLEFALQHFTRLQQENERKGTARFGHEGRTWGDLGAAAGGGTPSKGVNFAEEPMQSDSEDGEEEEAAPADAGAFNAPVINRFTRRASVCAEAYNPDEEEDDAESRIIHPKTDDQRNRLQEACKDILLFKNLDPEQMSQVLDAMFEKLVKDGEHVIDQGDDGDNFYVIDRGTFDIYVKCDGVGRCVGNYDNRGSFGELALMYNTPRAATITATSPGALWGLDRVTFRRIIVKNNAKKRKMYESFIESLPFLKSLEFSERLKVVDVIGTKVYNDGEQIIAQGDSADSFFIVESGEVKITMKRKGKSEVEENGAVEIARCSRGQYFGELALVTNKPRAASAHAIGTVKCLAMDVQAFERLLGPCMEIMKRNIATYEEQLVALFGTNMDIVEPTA
MsrA inhibitor: inhibitors of bovine MsrA | purified bovine MsrA, absorbance read-out | inhibition, % at 15.5 µM | 360,000 tested, 0.75% active; in the data active = inhibition above about 4.5%;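 also: 0% = vehicle wells with enzyme and 100% = reference inhibitor wells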
VIM-2 inhibitor: inhibitors of Pseudomonas aeruginosa VIM-2 metallo-beta-lactamase | purified VIM-2, nitrocefin hydrolysis, epi-absorbance fluorescence | inhibition, % at 5.6 µM | 290,000 tested, 0.89% active;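 active = inhibition above the mean of all tested compounds plus 3 SD, cutoff set per screening run, cut at about 7.5% in these data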;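 also: red hydrolysis product quenches plate fluorescence so inhibitors raise well fluorescence; 0% = enzyme with DMSO and 100% = DMSO without enzyme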
VIM-2 inh confirm: VIM-2 inhibition, confirmation assay. shares compounds with IMP-1 inh. purified VIM-2 enzyme, nitrocefin absorbance. inhibition, % at 5.6 µM. 200 tested, 73% active; in the data active = inhibition above about 8%;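 also: 0% = enzyme with vehicle and 100% = no enzyme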
TEM-1 inh 2: blocks E. coli TEM-1 beta-lactamase, VIM-2 IMP-1 counter-screen | shares compounds with IMP-1 inh | 200 tested, 50% active | AID 2184 | nitrocefin absorbance inhibition | inhibition, % at 5.6 µM; in the data active = inhibition above about 0.66%
IMP-1 inh conf: confirmation of P. aeruginosa IMP-1 metallo-beta-lactamase inhibitors; inhibition, % at 5.6 µM; purified IMP-1 enzyme, absorbance substrate hydrolysis; 200 tested, 60% active; shares compounds with IMP-1 inh; in the data active = inhibition above about 4.9%;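 also: 0% = enzyme with vehicle and 100% = vehicle without enzyme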
Starred values were filed as active, the others as inactive; nt = no result shown.

SMILES	PKA-R1A activ	bovine MsrA act	IMP-1 inh	PKA-R2B act	MsrA inhibitor	VIM-2 inhibitor	VIM-2 inh confirm	TEM-1 inh 2	IMP-1 inh conf
Oc1ccc(Cn2ccnc2)c2cccnc12	-4.2	-10.8	26.1*	-7.7	-1.0	10.3*	20.7*	-2.6	43.8*
CCN(CC)c1ccc2cc(C=O)c(=O)oc2c1	5.9	-2.0	15.1*	-0.2	-0.4	15.1*	16.5*	14.7*	12.1*
C[C@@H]1CCCCO[C@@H](CN(C)Cc2ccccc2)[C@@H](C)CN([C@H](C)CO)C(=O)c2cc(N(C)C)ccc2O1	7.1	-10.0	nt	-12.4	1.3	nt	nt	nt	nt
CC(=O)Nc1ccc(C(=O)NNC(=O)Cc2ccccc2)cc1	-9.7	-5.0	0.9	-5.9	-0.8	-1.8	nt	nt	nt
C[C@H](CO)N1C[C@H](C)[C@@H](CN(C)C(=O)Nc2ccc(-c3cccs3)cc2)OCc2cn(nn2)CCCC1=O	nt	nt	nt	nt	0.5	nt	nt	nt	nt
O=C(O)c1cc(=O)c2ccccc2[nH]1	3.5	-6.1	nt	11.1	2.4	nt	nt	nt	nt
C/C(=N\OCC(=O)OCC(=O)N(C)c1ccccc1)c1ccc2c(c1)OCO2	7.2	-2.6	nt	0.7	-0.8	nt	nt	nt	nt
CN(C)c1ccc(/C=N/N(CCO)C2=NS(=O)(=O)c3ccccc32)cc1	-0.5	0.6	18.0*	3.2	1.0	42.4*	39.6*	42.1*	30.5*
CCN(CC)c1ccc(/C=C2\C(=N)N3N=C(CC(=O)N4CCOCC4)SC3=NC2=O)cc1	-10.2	-3.1	6.4*	-3.7	0.6	10.6*	9.3*	-0.7	2.6
CC(=C/c1ccc(C(C)C)cc1)/C=N/NC(=O)c1ccncc1	10.8	-7.5	-3.1	-5.3	0.9	-2.9	nt	nt	nt
CCc1cc(=O)oc2cc(C)c(CN3CCCC(C)C3)c(O)c12 (stereo unspecified)	7.6	-1.4	16.2*	1.2	3.4	8.4*	10.2*	-3.2	0.7
CCOc1ccc(/C=C2\CCCc3c2nc2ccccc2c3C(=O)O)cc1OC	9.9	-2.9	29.0*	2.4	nt	37.7*	37.1*	56.1*	27.5*
Cc1cnc(C(=O)OCC(=O)N(Cc2ccccc2)C(C)C)cn1	-9.4	-2.4	-2.2	-4.6	0.1	-2.5	nt	nt	nt
COc1ccc(-c2cc(CCC(=O)N3CCN(c4cc(C)ccc4C)CC3)[nH]n2)cc1	-0.4	-3.8	nt	-2.1	0.3	nt	nt	nt	nt
CCOc1ccc(NC(=O)c2c(NC(=O)CN3CCN(C)CC3)sc3c2CCC3)cc1	-2.1	0.1	4.7*	4.4	0.8	9.6*	16.4*	-2.8	2.3
COc1ccc(C(=O)Nc2ccc(/C(C)=N/NC(=O)c3ccncc3)cc2)cc1	-5.0	-2.0	32.4*	-15.9	0.1	13.6*	12.3*	-4.7	18.9*
CCCNc1cc(C)c(C#N)c2nc3ccccc3n12	-6.8	-2.8	-3.3	-5.9	0.2	3.9	nt	nt	nt
O=c1ccc2c(-c3ccccc3)c3ccc(O)cc3oc-2c1	-10.6	-2.0	84.0*	3.8	1.0	81.3*	101.0*	152.2*	96.0*
Nc1ccc(-c2c3ccc(=O)cc-3oc3cc(O)ccc23)cc1C(=O)O	-7.5	-3.2	51.2*	-3.1	0.6	70.3*	58.7*	61.7*	41.7*
CC(C)(C)Nc1nc(Cl)nc(N(C#N)CN2C(=O)c3ccccc3S2(=O)=O)n1	-6.2	-13.2	10.7*	-8.6	0.4	11.6*	1.1	-3.3	-1.9
O=C(c1cccs1)N1C[C@@H](O)[C@H](n2cc(-c3ccc(F)cc3)nn2)C[C@@H]1c1ccc(Cl)cc1	-9.5	-3.4	nt	-13.1	2.1	nt	nt	nt	nt
O=c1c2[nH]c3ccccc3c2ncn1CCCn1ccnc1	-4.1	3.5	-2.7	-1.3	0.8	0.3	nt	nt	nt
Cc1c(C)c2c(OCC(=O)NCC(O)c3ccccc3)cc3c(c2oc1=O)CCC(C)(C)O3 (stereo unspecified)	-8.9	-6.9	-2.5	-6.3	0.2	2.8	nt	nt	nt
COC(=O)c1sccc1NC(=O)c1ccc(C#N)cc1	-3.5	-13.3	31.8*	10.6	nt	15.9*	13.5*	-0.4	21.8*
